Reference: EPA's CvTdb concentration-time database

Key:
[1] = system: Mouse; assay: concentration in plasma after dosing; details: dosed: 2-Hydroxy-4-methoxybenzophenone, 100 mg/kg, oral, Male, B6C3F1
[2] = system: Mouse; assay: concentration in plasma after dosing; details: 0.25 h; dosed: 2-Hydroxy-4-methoxybenzophenone; 500 mg/kg; oral; Male; B6C3F1
[3] = system: Rat; assay: concentration in plasma after dosing; details: dosed: 2-Hydroxy-4-methoxybenzophenone, 100 mg/kg, oral, Male, F344
[4] = system: Mouse; assay: concentration in plasma after dosing; details: 2.5 min; dosed: 2-Hydroxy-4-methoxybenzophenone; 250 mg/kg; oral; Male; B6C3F1
[5] = system: Rat; assay: concentration in plasma after dosing; details: 1.5 h; dosed: Primidone; 80 mg/kg; oral; Female; F344
[6] = system: Rat; assay: concentration in plasma after dosing; details: 9 h; dosed: Primidone; 80 mg/kg; oral; Male; F344
[7] = system: Rat; assay: concentration in plasma after dosing; details: 0.25 h; dosed: Primidone; 30 mg/kg; oral; Female; F344
[8] = system: Rat; assay: concentration in plasma after dosing; details: 3 h; dosed: Primidone; 30 mg/kg; oral; Female; F344
[9] = system: Rat; assay: concentration in plasma after dosing; details: 0.5 h; dosed: Primidone; 130 mg/kg; oral; Female; F344
[10] = system: Rat; assay: concentration in plasma after dosing; details: 1.5 h; dosed: Primidone; 30 mg/kg; oral; Male; F344
[11] = system: Mouse; assay: concentration in plasma after dosing; details: dosed: 2,4-Dichlorophenoxyacetic acid, 2.0 mg/kg, oral, Male, B6C3F1
[12] = system: Hamster; assay: concentration in plasma after dosing; details: dosed: 2,4-Dichlorophenoxyacetic acid, 2.0 mg/kg, oral, Male, Syrian Golden
In short: (§1)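 Data points giving concentration or amount against time came from published in vivo toxicokinetic studies and from two structured collections. PubMed searching, classifier screening and manual review located the studies. Most points were digitised from plot screenshots using WebPlotDigitizer, the rest were copied from tables, and all keep their reported units.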

[13] = system: Mouse; assay: concentration in plasma after dosing; details: dosed: 2,4-Dichlorophenoxyacetic acid, 1.0 mg/kg, iv, Male, B6C3F1
[14] = system: Hamster; assay: concentration in plasma after dosing; details: dosed: 2,4-Dichlorophenoxyacetic acid, 8.0 mg/kg, iv, Male, Syrian Golden
In short: as §1

[15] = system: Rat; assay: concentration in brain after dosing; details: 1.5 h; dosed: alpha-Thujone; 25 mg/kg; oral; Male; Harlan Sprague Dawley
[16] = system: Rat; assay: concentration in brain after dosing; details: 5 min; dosed: alpha-Thujone; 25 mg/kg; oral; Male; Harlan Sprague Dawley
[17] = system: Rat; assay: concentration in brain after dosing; details: 0.5 h; dosed: alpha-Thujone; 25 mg/kg; oral; Male; Harlan Sprague Dawley
[18] = system: Rat; assay: concentration in brain after dosing; details: 2 min; dosed: alpha-Thujone; 50 mg/kg; oral; Female; Harlan Sprague Dawley
[19] = system: Rat; assay: concentration in brain after dosing; details: 10 min; dosed: alpha-Thujone; 25 mg/kg; oral; Male; Harlan Sprague Dawley
[20] = system: Rat; assay: concentration in plasma after dosing; details: 5 min; dosed: alpha-Thujone; 25 mg/kg; oral; Male; Harlan Sprague Dawley
[21] = system: Rat; assay: concentration in plasma after dosing; details: 0.5 h; dosed: alpha-Thujone; 50 mg/kg; oral; Female; Harlan Sprague Dawley
[22] = system: Rat; assay: concentration in plasma after dosing; details: 10 min; dosed: alpha-Thujone; 25 mg/kg; oral; Male; Harlan Sprague Dawley
[23] = system: Rat; assay: concentration in brain after dosing; details: 3 h; dosed: Perfluorohexane-1-sulphonic acid – potassium salt; 16 mg/kg; oral; Female; F344
[24] = system: Rat; assay: concentration in kidney after dosing; details: 12 h; dosed: Perfluorohexane-1-sulphonic acid – potassium salt; 16 mg/kg; oral; Female; F344
[25] = system: Rat; assay: concentration in kidney after dosing; details: 96 h; dosed: Perfluorohexane-1-sulphonic acid – potassium salt; 16 mg/kg; oral; Female; Harlan Sprague Dawley
[26] = system: Rat; assay: concentration in plasma after dosing; details: dosed: Perfluorohexane-1-sulphonic acid – potassium salt, 4 mg/kg, oral, Male, F344
[27] = system: Rat; assay: concentration in kidney after dosing; details: 3 h; dosed: Perfluorohexane-1-sulphonic acid – potassium salt; 16 mg/kg; oral; Female; Harlan Sprague Dawley
[28] = system: Rat; assay: concentration in plasma after dosing; details: 20 min; dosed: Pyridine; 10 mg/kg; iv; Male; F344
[29] = system: Rat; assay: concentration in plasma after dosing; details: dosed: Pyridine, 25 mg/kg, oral, Male, F344
[30] = system: Rat; assay: concentration in plasma after dosing; details: 2 min; dosed: Methyleugenol; 37 mg/kg; oral; Female; F344/N
[31] = system: Rat; assay: concentration in plasma after dosing; details: dosed: Methyleugenol, 37 mg/kg, oral, Female, F344/N
[32] = system: Rat; assay: concentration in plasma after dosing; details: dosed: Methyleugenol, 37 mg/kg, iv, Female, F344

O=C(c1ccccc1)c1ccc(O)cc1O [2,4-Dihydroxybenzophenone]
concentration in plasma [ng/mL]
Details | 0.25 h | 0.5 h | 2 h | 2.5 min | 3 h | 5 h | 10 min
[1] | 352 | – | 173 | 64.5 | 105 | – | 161
[3] | – | 160 | – | – | – | 40 | –

Details | concentration in plasma [ng/mL]
[2] | 2740
[4] | 149

CCC1(c2ccccc2)C(=O)NCNC1=O [Primidone]
Details | concentration in plasma [ng/mL]
[5] | 70300
[6] | 3000
[7] | 12300
[8] | 19900
[9] | 18800
[10] | 14000

O=C(O)COc1ccc(Cl)cc1Cl [2,4-Dichlorophenoxyacetic acid]
concentration in plasma [ng/mL]
Details | [11] | [12] | [13] | [14]
0.25 h | 6770 | 6170 | – | –
0.5 h | 6600 | – | 6070 | –
1 h | – | 492 | – | –
1.5 h | – | – | – | 327
2 h | 2620 | 1870 | – | 159
2.5 min | 6530 | 146 | 8150 | 127000
3 h | 483 | – | 446 | –
5 min | 7270 | 4920 | – | 68500
10 min | 7510 | 1970 | 8340 | 43200
20 min | – | – | – | 15900
40 min | – | – | – | 2690

CC(C)[C@]12CC(=O)[C@H](C)[C@H]1C2 [alpha-Thujone]
Details | concentration in brain [ng/g] | concentration in plasma [ng/mL]
[15] | 234 | –
[16] | 62.6 | –
[17] | 359 | –
[18] | 87.7 | –
[19] | 1080 | –
[20] | – | 1170
[21] | – | 475
[22] | – | 408

O=S(=O)([O-])C(F)(F)C(F)(F)C(F)(F)C(F)(F)C(F)(F)C(F)(F)F.[K+] [Perfluorohexane-1-sulphonic acid – potassium salt]
Details | concentration in brain [ng/g] | concentration in kidney [ng/g]
[23] | 1090 | –
[24] | – | 35900
[25] | – | 5570
[27] | – | 42800

[26]
Details | concentration in plasma [ng/mL]
0.25 h | 6180
6 h | 68100
528 h | 13900

c1ccncc1 [Pyridine]
Details | concentration in plasma [ng/mL]
[28] | 6010

[29]
Details | concentration in plasma [ng/mL]
0.5 h | 18700
6 h | 16200

C=CCc1ccc(OC)c(OC)c1 [Methyleugenol]
Details | concentration in plasma [ng/mL]
[30] | 308

concentration in plasma [ng/mL]
Details | 2 min | 5 h | 5 min | 6 h
[31] | – | 16.9 | 211 | –
[32] | 43100 | – | – | 68
